Results as given in ChEMBL document CHEMBL5107978, “Identification of ligand linkage vectors for the development of p300/CBP degraders” (RSC Med Chem, 2022).
The source made the active and inactive calls. The rule behind the calls is not given here.

Key:
[1] = tested on: MM1.S; experiment: Antiproliferative activity against human MM1.S cells assessed as reduction in cell proliferation incubated for 72 hrs by MTS assay; type: functional, cell-based
In short: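 MM1.S cells seeded at 2 × 10^5 cells/well, exposed 72 h in triplicate across 12.5–500 nM. Proliferation read by MTS dye absorbance. EC50 fitted with an [inhibitor] vs. normalized response model; uncertainty given as standard error.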

[2] = target: T1, CREB-binding protein/Histone acetyltransferase p300 (Homo sapiens) (UniProt Q09472+Q92793); experiment: Protac activity at p300/CBP degradation in human MM1.S cells assessed as amount p300 remaining at 10 uM incubated for 24 hrs by pulldown-based Western blot analysis; type: cell-based
T1 sequence (Q09472 whole entry, looked up): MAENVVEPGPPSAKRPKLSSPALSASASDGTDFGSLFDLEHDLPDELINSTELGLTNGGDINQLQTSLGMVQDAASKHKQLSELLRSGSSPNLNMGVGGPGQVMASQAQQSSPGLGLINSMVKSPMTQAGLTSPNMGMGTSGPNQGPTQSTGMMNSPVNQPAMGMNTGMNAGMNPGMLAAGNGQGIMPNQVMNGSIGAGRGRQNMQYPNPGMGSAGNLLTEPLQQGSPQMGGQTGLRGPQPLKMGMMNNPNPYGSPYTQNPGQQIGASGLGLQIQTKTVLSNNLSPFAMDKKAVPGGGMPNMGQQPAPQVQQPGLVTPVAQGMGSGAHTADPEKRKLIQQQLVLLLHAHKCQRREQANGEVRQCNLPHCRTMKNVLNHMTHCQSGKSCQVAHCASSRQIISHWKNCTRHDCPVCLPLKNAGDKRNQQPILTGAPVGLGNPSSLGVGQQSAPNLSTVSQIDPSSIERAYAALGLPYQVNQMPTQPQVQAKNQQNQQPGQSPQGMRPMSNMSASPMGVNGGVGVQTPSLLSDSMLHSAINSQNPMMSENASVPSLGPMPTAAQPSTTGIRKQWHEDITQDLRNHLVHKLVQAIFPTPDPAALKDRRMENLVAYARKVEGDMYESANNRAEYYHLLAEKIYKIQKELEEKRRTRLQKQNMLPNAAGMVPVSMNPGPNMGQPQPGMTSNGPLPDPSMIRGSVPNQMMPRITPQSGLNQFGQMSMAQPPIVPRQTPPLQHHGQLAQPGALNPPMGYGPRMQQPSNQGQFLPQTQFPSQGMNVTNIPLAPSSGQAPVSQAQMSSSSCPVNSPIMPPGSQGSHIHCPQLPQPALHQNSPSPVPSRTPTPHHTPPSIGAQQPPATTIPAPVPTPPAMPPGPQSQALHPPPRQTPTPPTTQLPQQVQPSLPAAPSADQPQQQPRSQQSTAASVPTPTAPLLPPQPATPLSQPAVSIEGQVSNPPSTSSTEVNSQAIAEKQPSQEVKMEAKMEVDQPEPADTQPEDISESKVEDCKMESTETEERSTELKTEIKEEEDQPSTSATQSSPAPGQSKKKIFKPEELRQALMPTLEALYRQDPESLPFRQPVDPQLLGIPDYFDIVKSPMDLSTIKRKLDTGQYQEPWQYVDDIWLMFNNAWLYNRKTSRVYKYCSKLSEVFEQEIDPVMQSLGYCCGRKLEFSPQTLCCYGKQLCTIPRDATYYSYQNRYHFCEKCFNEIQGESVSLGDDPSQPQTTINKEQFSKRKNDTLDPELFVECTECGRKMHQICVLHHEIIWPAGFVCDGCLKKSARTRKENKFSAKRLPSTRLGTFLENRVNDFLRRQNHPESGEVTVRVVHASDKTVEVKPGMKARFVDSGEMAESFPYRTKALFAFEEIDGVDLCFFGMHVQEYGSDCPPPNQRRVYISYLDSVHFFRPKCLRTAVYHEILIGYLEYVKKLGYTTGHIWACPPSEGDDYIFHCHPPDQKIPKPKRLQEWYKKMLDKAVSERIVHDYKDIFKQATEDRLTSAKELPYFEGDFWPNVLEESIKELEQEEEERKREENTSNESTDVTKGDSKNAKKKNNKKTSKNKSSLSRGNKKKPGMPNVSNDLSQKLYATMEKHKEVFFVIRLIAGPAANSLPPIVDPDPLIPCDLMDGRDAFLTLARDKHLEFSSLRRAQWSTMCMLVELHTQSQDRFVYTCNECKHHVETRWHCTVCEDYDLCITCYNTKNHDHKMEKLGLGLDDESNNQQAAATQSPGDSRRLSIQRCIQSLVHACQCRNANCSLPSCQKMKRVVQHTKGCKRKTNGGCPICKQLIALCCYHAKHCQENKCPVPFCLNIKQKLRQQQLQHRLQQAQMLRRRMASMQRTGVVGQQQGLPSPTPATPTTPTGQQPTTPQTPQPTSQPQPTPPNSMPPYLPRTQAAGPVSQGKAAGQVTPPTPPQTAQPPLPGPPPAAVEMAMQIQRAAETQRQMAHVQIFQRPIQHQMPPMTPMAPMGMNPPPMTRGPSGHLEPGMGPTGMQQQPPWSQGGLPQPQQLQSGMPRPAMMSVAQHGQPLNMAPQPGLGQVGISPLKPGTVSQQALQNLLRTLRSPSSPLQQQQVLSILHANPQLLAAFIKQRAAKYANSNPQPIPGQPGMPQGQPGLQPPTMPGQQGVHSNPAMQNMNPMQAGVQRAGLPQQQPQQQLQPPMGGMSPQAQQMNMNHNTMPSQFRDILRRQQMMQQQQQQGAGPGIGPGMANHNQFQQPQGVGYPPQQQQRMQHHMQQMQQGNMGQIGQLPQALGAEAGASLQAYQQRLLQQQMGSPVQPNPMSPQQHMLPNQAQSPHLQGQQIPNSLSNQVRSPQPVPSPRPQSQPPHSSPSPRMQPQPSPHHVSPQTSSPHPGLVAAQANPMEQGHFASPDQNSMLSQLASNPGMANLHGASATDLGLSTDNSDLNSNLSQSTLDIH
T1 sequence (Q92793 whole entry, looked up): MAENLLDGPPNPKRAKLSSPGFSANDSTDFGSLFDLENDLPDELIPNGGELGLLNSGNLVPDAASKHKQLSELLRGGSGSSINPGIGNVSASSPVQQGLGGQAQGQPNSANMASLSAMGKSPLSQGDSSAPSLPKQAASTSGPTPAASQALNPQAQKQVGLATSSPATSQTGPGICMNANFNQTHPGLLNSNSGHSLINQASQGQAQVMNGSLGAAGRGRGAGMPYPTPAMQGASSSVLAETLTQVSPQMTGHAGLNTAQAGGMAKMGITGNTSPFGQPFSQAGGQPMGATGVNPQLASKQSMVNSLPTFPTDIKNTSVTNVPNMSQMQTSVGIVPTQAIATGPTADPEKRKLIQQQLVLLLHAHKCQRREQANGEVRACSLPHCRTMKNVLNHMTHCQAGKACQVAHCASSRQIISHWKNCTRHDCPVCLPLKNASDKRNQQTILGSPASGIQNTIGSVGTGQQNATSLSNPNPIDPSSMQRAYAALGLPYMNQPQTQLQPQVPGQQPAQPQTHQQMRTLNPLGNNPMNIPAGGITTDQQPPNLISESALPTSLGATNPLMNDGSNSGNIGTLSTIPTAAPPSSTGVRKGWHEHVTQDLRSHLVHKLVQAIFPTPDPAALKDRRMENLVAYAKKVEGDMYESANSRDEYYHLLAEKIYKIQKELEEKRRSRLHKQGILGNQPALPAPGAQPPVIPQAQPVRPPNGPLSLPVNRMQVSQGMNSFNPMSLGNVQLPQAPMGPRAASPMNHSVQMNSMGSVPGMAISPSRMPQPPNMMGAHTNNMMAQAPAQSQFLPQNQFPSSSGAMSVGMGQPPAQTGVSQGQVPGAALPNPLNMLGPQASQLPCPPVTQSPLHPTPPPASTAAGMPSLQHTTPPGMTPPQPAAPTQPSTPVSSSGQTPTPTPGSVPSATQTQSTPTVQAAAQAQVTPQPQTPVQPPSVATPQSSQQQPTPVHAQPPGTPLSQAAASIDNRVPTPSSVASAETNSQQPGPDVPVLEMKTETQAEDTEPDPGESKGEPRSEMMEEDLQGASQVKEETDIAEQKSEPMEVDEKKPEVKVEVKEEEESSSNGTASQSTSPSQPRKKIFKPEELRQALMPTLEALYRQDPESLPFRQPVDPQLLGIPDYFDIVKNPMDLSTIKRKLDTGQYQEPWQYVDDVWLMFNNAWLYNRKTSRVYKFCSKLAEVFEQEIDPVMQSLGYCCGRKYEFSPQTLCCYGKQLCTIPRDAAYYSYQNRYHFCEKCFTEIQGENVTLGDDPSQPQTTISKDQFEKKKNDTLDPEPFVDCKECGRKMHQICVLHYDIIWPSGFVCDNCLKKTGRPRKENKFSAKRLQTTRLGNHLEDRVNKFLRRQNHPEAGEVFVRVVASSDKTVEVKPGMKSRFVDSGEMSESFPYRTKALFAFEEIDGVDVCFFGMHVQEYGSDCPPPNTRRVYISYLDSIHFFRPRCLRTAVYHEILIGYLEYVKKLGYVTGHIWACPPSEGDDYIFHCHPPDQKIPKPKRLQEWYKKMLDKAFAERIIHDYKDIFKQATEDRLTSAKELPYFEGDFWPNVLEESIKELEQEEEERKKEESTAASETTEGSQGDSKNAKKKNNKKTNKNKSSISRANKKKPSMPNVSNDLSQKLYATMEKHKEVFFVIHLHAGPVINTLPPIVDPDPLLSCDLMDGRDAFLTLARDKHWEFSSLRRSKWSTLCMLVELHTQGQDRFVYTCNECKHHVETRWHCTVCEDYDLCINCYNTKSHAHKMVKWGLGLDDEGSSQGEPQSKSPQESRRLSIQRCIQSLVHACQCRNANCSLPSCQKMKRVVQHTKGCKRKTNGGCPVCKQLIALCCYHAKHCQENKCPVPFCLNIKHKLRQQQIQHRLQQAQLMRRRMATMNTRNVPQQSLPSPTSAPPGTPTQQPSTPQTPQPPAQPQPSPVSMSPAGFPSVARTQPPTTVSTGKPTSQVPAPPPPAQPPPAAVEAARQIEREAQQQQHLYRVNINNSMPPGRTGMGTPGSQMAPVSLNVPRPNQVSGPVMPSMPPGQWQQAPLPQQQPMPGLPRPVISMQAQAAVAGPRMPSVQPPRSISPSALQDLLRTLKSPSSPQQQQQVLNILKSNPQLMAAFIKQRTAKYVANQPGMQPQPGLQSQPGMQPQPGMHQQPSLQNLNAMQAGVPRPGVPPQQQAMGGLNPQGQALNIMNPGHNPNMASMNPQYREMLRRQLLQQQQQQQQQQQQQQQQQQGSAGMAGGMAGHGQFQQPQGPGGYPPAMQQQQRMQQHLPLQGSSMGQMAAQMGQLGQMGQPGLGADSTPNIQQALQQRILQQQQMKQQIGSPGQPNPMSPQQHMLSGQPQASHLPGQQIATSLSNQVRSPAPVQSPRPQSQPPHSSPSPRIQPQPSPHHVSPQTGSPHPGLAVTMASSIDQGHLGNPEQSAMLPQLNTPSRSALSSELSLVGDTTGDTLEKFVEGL
In short: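 MM1.S cells at 2 × 10^6 cells/well in RPMI 1640, pre-incubated 24 h at 37 °C, 5% CO2, then exposed 24 h at 1, 5 or 10 µM. RIPA lysates run on 3–8% tris-acetate SDS gels and probed for p300 and β-actin. Band intensity expressed relative to the lane's DMSO vehicle and β-actin loading control.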

[3] = target: T1, CREB-binding protein/Histone acetyltransferase p300 (Homo sapiens); experiment: Binding affinity to p300/CBP in human OPM-2 cell lysate assessed as p300 pull down and measured after 12 hrs by pulldown-based Western blot analysis; type: subcellular
In short: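 Biotinylated ligands coupled to streptavidin magnetic beads for 3 h at room temperature in 50 mM Tris pH 7.5, 300 mM NaCl, 0.05% NP40. Beads then incubated with OPM2 cell lysate overnight at 4°C, washed in binding buffer, boiled off in SDS loading buffer. Bound p300 detected by SDS-PAGE and anti-p300 immunoblot.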

EC50 [1] [nM]	Activity [2] [%]	Activity [3]	Compound
422	9		C[C@H](N(Cc1ccc(F)cc1)C(=O)CN1C(=O)O[C@@]2(CCc3cc(NC(=O)NCCOCCOCCOCCOCCNc4cccc5c4C(=O)N(C4CCC(=O)NC4=O)C5=O)ccc32)C1=O)C(F)(F)F (stereo partly drawn)
294	49		C[C@H](N(Cc1ccc(F)cc1)C(=O)CN1C(=O)O[C@@]2(CCc3cc(NC(=O)NCCOCCOCCNc4cccc5c4C(=O)N(C4CCC(=O)NC4=O)C5=O)ccc32)C1=O)C(F)(F)F (stereo partly drawn)
	18		C[C@H](N(Cc1ccc(F)cc1)C(=O)CN1C(=O)O[C@@]2(CCc3cc(NC(=O)NCCOCCOCCOCCNc4cccc5c4C(=O)N(C4CCC(=O)NC4=O)C5=O)ccc32)C1=O)C(F)(F)F (stereo partly drawn)
139		Active	CNC(=O)Nc1ccc2c(c1)CC[C@@]21OC(=O)N(CC(=O)N(Cc2ccc(F)cc2)[C@@H](C)C(F)(F)F)C1=O [A-485]
	42		C[C@H](N(Cc1ccc(F)cc1)C(=O)CN1C(=O)O[C@@]2(CCc3cc(NC(=O)NCCCCNc4cccc5c4C(=O)N(C4CCC(=O)NC4=O)C5=O)ccc32)C1=O)C(F)(F)F (stereo partly drawn)
